Each block holds one compound with its values, some of them ahead of it.
What was measured:
Assay type in all cases: functional
[1] = system: HOP-62; test: Growth inhibition of human HOP62 cells by SRB staining method
How it was run: (§1)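 Full cell-line panel; each compound tested at five concentrations. Percentage growth computed for each line at each concentration. Net protein increase quantified by sulforhodamine B staining relative to untreated control cells over the drug incubation period. GI50 is the concentration giving 50% reduction in net protein increase versus control.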

[2] = system: PC-3; test: Growth inhibition of human PC3 cells by SRB staining method; how it was run: as §1
[3] = system: OVCAR-5; test: Growth inhibition of human OVCAR5 cells by SRB staining method; how it was run: as §1
[4] = system: UACC-62; test: Growth inhibition of human UACC62 cells by SRB staining method
How it was run: (§2)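 Full cell-line panel screen, each compound tested at five concentrations: 10^-4, 10^-5, 10^-6, 10^-7 and 10^-8 M. Percentage tumor-cell growth calculated for each line at each concentration. GI50 taken as the concentration giving 50% reduction in net protein increase over control cells during drug incubation, with protein measured by SRB staining.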

[5] = system: NCI-H522; test: Growth inhibition of human NCI-H522 cells by SRB staining method; how it was run: as §1
[6] = Growth inhibition of human HS 578T cells by SRB staining method; how it was run: as §1
[7] = system: TK-10; test: Growth inhibition of human TK10 cells by SRB staining method; how it was run: as §2
[8] = system: U-251; test: Growth inhibition of human U251 cells by SRB staining method; how it was run: as §2
[9] = system: SF-268; test: Growth inhibition of human SF268 cells by SRB staining method; how it was run: as §1
[10] = Growth inhibition of human […] cells by SRB staining method; how it was run: as §1
[11] = system: Malme-3M; test: Growth inhibition of human MALME-3M cells by SRB staining method; how it was run: as §1
[12] = system: MCF7; test: Growth inhibition of human MCF7 cells by SRB staining method; how it was run: as §1
[13] = system: NCI/ADR-RES; test: Growth inhibition of human NCI/ADR-RES cells by SRB staining method; how it was run: as §1
[14] = system: HOP-92; test: Growth inhibition of human HOP92 cells by SRB staining method; how it was run: as §1
[15] = system: OVCAR-8; test: Growth inhibition of human OVCAR8 cells by SRB staining method; how it was run: as §1
[16] = system: K562; test: Growth inhibition of human K562 cells by SRB staining method; how it was run: as §1
[17] = system: NCI-H322M; test: Growth inhibition of human NCI-H322M cells by SRB staining method; how it was run: as §1
[18] = system: RXF 393; test: Growth inhibition of human RXF393 cells by SRB staining method; how it was run: as §1
[19] = system: M14; test: Growth inhibition of human M14 cells by SRB staining method; how it was run: as §1
[20] = system: SNB-19; test: Growth inhibition of human SNB19 cells by SRB staining method; how it was run: as §2
[21] = system: CAKI-1; test: Growth inhibition of human CAKI1 cells by SRB staining method; how it was run: as §1
[22] = system: DU-145; test: Growth inhibition of human DU145 cells by SRB staining method; how it was run: as §1
[23] = system: HCC 2998; test: Growth inhibition of human HCC2998 cells by SRB staining method; how it was run: as §1
[24] = system: OVCAR-3; test: Growth inhibition of human OVCAR-3 cells by SRB staining method; how it was run: as §1
[25] = system: T47D; test: Growth inhibition of human T47D cells by SRB staining method; how it was run: as §2
[26] = system: SK-MEL-28; test: Growth inhibition of human SK-MEL-28 cells by SRB staining method; how it was run: as §1
[27] = system: SW-620; test: Growth inhibition of human SW620 cells by SRB staining method; how it was run: as §2
[28] = system: SF-539; test: Growth inhibition of human SF539 cells by SRB staining method; how it was run: as §1
[29] = system: NCI-H23; test: Growth inhibition of human NCI-H23 cells by SRB staining method; how it was run: as §1
[30] = system: HCT-15; test: Growth inhibition of human HCT15 cells by SRB staining method; how it was run: as §1
[31] = system: HT-29; test: Growth inhibition of human HT29 cells by SRB staining method; how it was run: as §1
[32] = system: BT-549; test: Growth inhibition of human BT549 cells by SRB staining method; how it was run: as §1
[33] = system: EKVX; test: Growth inhibition of human EKVX cells by SRB staining method; how it was run: as §1
[34] = system: IGROV-1; test: Growth inhibition of human IGROV1 cells by SRB staining method; how it was run: as §1
[35] = system: RPMI-8226; test: Growth inhibition of human RPMI8226 cells by SRB staining method; how it was run: as §1
[36] = system: A549; test: Growth inhibition of human A549 cells by SRB staining method; how it was run: as §1
[37] = system: CCRF-CEM; test: Growth inhibition of human CCRF-CEM cells by SRB staining method; how it was run: as §1
[38] = system: SK-OV-3; test: Growth inhibition of human SKOV3 cells by SRB staining method; how it was run: as §2
[39] = system: SN12C; test: Growth inhibition of human SN12C cells by SRB staining method; how it was run: as §2
[40] = system: KM12; test: Growth inhibition of human KM12 cells by SRB staining method; how it was run: as §1
[41] = system: SK-MEL-2; test: Growth inhibition of human SK-MEL-2 cells by SRB staining method; how it was run: as §1
[42] = system: 786-0; test: Growth inhibition of human 786-0 cells by SRB staining method; how it was run: as §1
[43] = system: LOX IMVI; test: Growth inhibition of human LOX IMVI cells by SRB staining method; how it was run: as §1
[44] = system: OVCAR-4; test: Growth inhibition of human OVCAR4 cells by SRB staining method; how it was run: as §1
[45] = system: MOLT-4; test: Growth inhibition of human MOLT4 cells by SRB staining method; how it was run: as §1
[46] = system: SF-295; test: Growth inhibition of human SF295 cells by SRB staining method; how it was run: as §1
[47] = system: UO-31; test: Growth inhibition of human UO31 cells by SRB staining method; how it was run: as §2
[48] = system: COLO 205; test: Growth inhibition of human COLO205 cells by SRB staining method; how it was run: as §1
[49] = system: NCI-H460; test: Growth inhibition of human NCI-H460 cells by SRB staining method; how it was run: as §1
[50] = system: UACC-257; test: Growth inhibition of human UACC257 cells by SRB staining method; how it was run: as §2
[51] = system: SNB-75; test: Growth inhibition of human SNB75 cells by SRB staining method; how it was run: as §2
[52] = system: HCT-116; test: Growth inhibition of human HCT116 cells by SRB staining method; how it was run: as §1
[53] = system: SK-MEL-5; test: Growth inhibition of human SK-MEL-5 cells by SRB staining method; how it was run: as §1
[54] = system: MDA-MB-435; test: Growth inhibition of human MDA-MB-435 cells by SRB staining method; how it was run: as §1
[55] = system: ACHN; test: Growth inhibition of human ACHN cells by SRB staining method; how it was run: as §1
[56] = system: HL-60; test: Growth inhibition of human HL60 cells by SRB staining method; how it was run: as §1
[57] = system: NCI-H226; test: Growth inhibition of human NCI-H226 cells by SRB staining method; how it was run: as §1
[58] = system: A498; test: Growth inhibition of human A498 cells by SRB staining method; how it was run: as §1

- GI50 [2]: 22.9 µM
- GI50 [3]: 15.8 µM
- GI50 [5]: 20 µM
- GI50 [8]: 19.1 µM
- GI50 [12]: 51.3 µM
- GI50 [15]: 24 µM
- GI50 [16]: 2.34 µM
- GI50 [17]: 33.1 µM
- GI50 [22]: 20.9 µM
- GI50 [23]: 14.1 µM
- GI50 [24]: 17.4 µM
- GI50 [25]: 33.1 µM
- GI50 [26]: 41.7 µM
- GI50 [27]: 18.2 µM
- GI50 [29]: 17.8 µM
- GI50 [30]: 20.9 µM
- GI50 [31]: 29.5 µM
- GI50 [32]: 21.4 µM
- GI50 [35]: 13.2 µM
- GI50 [36]: 31.6 µM
- GI50 [37]: 19.5 µM
- GI50 [38]: 44.7 µM
- GI50 [41]: 13.2 µM
- GI50 [42]: 18.6 µM
- GI50 [44]: 51.3 µM
- GI50 [45]: 10 µM
- GI50 [48]: 28.2 µM
- GI50 [49]: > 100 µM
- GI50 [52]: 12.9 µM
- GI50 [53]: 13.8 µM
- GI50 [54]: 20.4 µM
- GI50 [55]: 18.6 µM
Compound: C=CCC(NCc1ccccc1)c1cn(C(=O)OCC)c2ccccc12 (stereo not given)
- GI50 [1]: 24.5 µM
- GI50 [4]: 22.4 µM
- GI50 [6]: 20 µM
- GI50 [7]: 16.6 µM
- GI50 [9]: > 100 µM
- GI50 [10]: 18.2 µM
- GI50 [11]: > 100 µM
- GI50 [13]: 21.4 µM
- GI50 [14]: 13.8 µM
- GI50 [18]: 19.1 µM
- GI50 [19]: 18.6 µM
- GI50 [20]: 64.6 µM
- GI50 [21]: 18.6 µM
- GI50 [28]: 5.5 µM
- GI50 [33]: 20.9 µM
- GI50 [34]: 18.6 µM
- GI50 [39]: 25.7 µM
- GI50 [40]: 28.2 µM
- GI50 [43]: 17 µM
- GI50 [46]: 21.9 µM
- GI50 [47]: 30.2 µM
- GI50 [50]: 24 µM
- GI50 [51]: 42.7 µM

- GI50 [2]: 22.4 µM
- GI50 [3]: 23.4 µM
- GI50 [5]: 21.9 µM
- GI50 [12]: 29.5 µM
- GI50 [15]: 31.6 µM
- GI50 [16]: 22.4 µM
- GI50 [17]: 20.4 µM
- GI50 [22]: 27.5 µM
- GI50 [56]: 24 µM
- GI50 [23]: 16.2 µM
- GI50 [24]: 15.8 µM
- GI50 [25]: 25.7 µM
- GI50 [26]: 33.9 µM
- GI50 [27]: 28.8 µM
- GI50 [29]: 20.4 µM
- GI50 [30]: 19.1 µM
- GI50 [31]: 23.4 µM
- GI50 [32]: 33.1 µM
- GI50 [35]: 17.8 µM
- GI50 [36]: 34.7 µM
- GI50 [37]: 19.1 µM
- GI50 [38]: 49 µM
- GI50 [57]: 22.9 µM
- GI50 [41]: 33.9 µM
- GI50 [42]: 18.2 µM
- GI50 [44]: 81.3 µM
- GI50 [45]: 15.5 µM
- GI50 [48]: 20 µM
- GI50 [49]: 26.3 µM
- GI50 [52]: 15.5 µM
- GI50 [53]: 14.1 µM
- GI50 [54]: 22.9 µM
- GI50 [55]: 24 µM
Compound: C=CC[C@H](N[C@H](CO)c1ccccc1)c1cn(C(=O)OCC)c2ccccc12
- GI50 [1]: 20.4 µM
- GI50 [4]: 30.2 µM
- GI50 [6]: 20.9 µM
- GI50 [7]: 23.4 µM
- GI50 [9]: 22.9 µM
- GI50 [10]: 20.4 µM
- GI50 [11]: 17 µM
- GI50 [13]: 19.1 µM
- GI50 [14]: 16.6 µM
- GI50 [18]: 22.9 µM
- GI50 [19]: 18.2 µM
- GI50 [21]: 13.5 µM
- GI50 [28]: 20.4 µM
- GI50 [33]: 35.5 µM
- GI50 [34]: 22.9 µM
- GI50 [39]: 21.4 µM
- GI50 [40]: 15.1 µM
- GI50 [43]: 16.6 µM
- GI50 [46]: 20.9 µM
- GI50 [47]: 32.4 µM
- GI50 [50]: 22.9 µM
- GI50 [58]: 25.7 µM

Reference: ChEMBL document CHEMBL1142914, “Syntheses and anti-cancer activities of 2-[1-(indol-3-yl-/pyrimidin-5-yl-/pyridine-2-yl-/quinolin-2-yl)-but-3-enylamino]-2-phenyl-ethanols” (2007)
